Data on four molecules can be found in ChEMBL document CHEMBL3046702, “Herbicidal, plant growth inhibitory, and cytotoxic activities of bismuthines containing aromatic heterocycles” (J Agric Food Chem, 2003).

The source made the active and inactive calls. The rule behind the calls is not given here.

The test system of series [1] is Radical scavenging activity. Kind of series: Antioxidant activity assessed as DPPH free radical scavenging activity at 5 to 100 uM after 30 min by spectrophotometric analysis. It counts as functional. In short, it runs like this:
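DPPH reduction by the compounds was read spectrophotometrically at 517 nm after 30 min. 100% DMSO served as the blank and quercetin as the reference scavenger.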

Series [2] has as its system Trifolium pratense. In words: Herbicidal activity against Trifolium pratense var. Kenland (red clover) assessed as inhibition of seed germination at > 18.3 uM after 48 hr. It counts as functional, organism-based.
In series [3] the test system is Lactuca sativa. In words: Herbicidal activity against Lactuca sativa var.Roman (lettuce) seedlings assessed as root length at 75 uM after 120 hr (reference value: 18 to 19 mm). It counts as functional, organism-based.
Series [4] relates to Lolium multiflorum. Kind of series: Herbicidal activity against Lolium multiflorum var. Gulf (Italian ryegrass) seedlings assessed as shoot length rate at 7.5 uM after 48 hr relative to control. It counts as functional, organism-based. In short, it runs like this:
(§1)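 Italian ryegrass seedlings grown with 0, 0.5, 1, 3, 5, 7.5 or 10 µM of each bismuthine. Shoot and root lengths were measured at 48 h and expressed as a percentage of the average untreated control length.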

Series [5] deals with Lactuca sativa. Kind of series: Herbicidal activity against Lactuca sativa var.Roman (lettuce) seedlings assessed as root length at 25 uM after 120 hr (reference value: 18 to 19 mm). It counts as functional, organism-based.
Series [6] concerns Lolium multiflorum. In words: Herbicidal activity against Lolium multiflorum var. Gulf (Italian ryegrass) seedlings assessed as root length rate at 1 uM after 48 hr relative to control. It counts as functional, organism-based. In short, it runs like this: as §1
Series [7] concerns Lactuca sativa. In words: Herbicidal activity against Lactuca sativa var.Roman (lettuce) seedlings assessed as seed germination rate at 1 uM after 48 hr relative to control. It counts as functional, organism-based.
In series [8] the test system is Lolium multiflorum. Kind of series: Herbicidal activity against Lolium multiflorum var. Gulf (Italian ryegrass) seedlings assessed as root length rate at 0.5 uM after 48 hr relative to control. It counts as functional, organism-based. In short, it runs like this: as §1
The test system of series [9] is Lactuca sativa. In words: Herbicidal activity against Lactuca sativa var.Roman (lettuce) seedlings assessed as root length at 5 uM after 120 hr (reference value: 18 to 19 mm). It counts as functional, organism-based.
For series [10], the system named is Lolium multiflorum. In words: Herbicidal activity against Lolium multiflorum var. Gulf (Italian ryegrass) assessed as inhibition of seed respiration during germination after 72 hr by polarographic analysis. It counts as functional, organism-based.
The subject of series [11] is Trifolium pratense. Kind of series: Herbicidal activity against Trifolium pratense var. Kenland (red clover) assessed as inhibition of seed respiration during germination after 72 hr by polarographic analysis. It counts as functional, organism-based. In short, it runs like this: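 Red clover seeds were exposed to the bismuthines during germination, with respiration followed over the imbibition time. Values were taken at 72 h as the concentration giving 50% inhibition of seed respiration, using means of three experiments.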

In series [12] the test system is Lolium multiflorum. Kind of series: Herbicidal activity against Lolium multiflorum var. Gulf (Italian ryegrass) seedlings assessed as root length rate at 3 uM after 48 hr relative to control. It counts as functional, organism-based. The gist of the method:
as §1

For series [13], the system named is Lactuca sativa. In words: Herbicidal activity against Lactuca sativa var.Roman (lettuce) seedlings assessed as seed germination rate at 10 uM after 48 hr relative to control. It counts as functional, organism-based.
Series [14] deals with Lolium multiflorum. Kind of series: Herbicidal activity against Lolium multiflorum var. Gulf (Italian ryegrass) seedlings assessed as root length rate at 7.5 uM after 48 hr relative to control. It counts as functional, organism-based. The gist of the method: as §1
The test system of series [15] is Lactuca sativa. Kind of series: Herbicidal activity against Lactuca sativa var.Roman (lettuce) seedlings assessed as root length at 50 uM after 120 hr (reference value: 18 to 19 mm). It counts as functional, organism-based.
Series [16] has as its system Lolium multiflorum. In words: Herbicidal activity against Lolium multiflorum var. Gulf (Italian ryegrass) seedlings assessed as root length rate at 10 uM after 48 hr relative to control. It counts as functional, organism-based. In short, it runs like this: as §1
Series [17] deals with Lolium multiflorum. Kind of series: Herbicidal activity against Lolium multiflorum var. Gulf (Italian ryegrass) seedlings assessed as shoot length rate at 3 uM after 48 hr relative to control. It counts as functional, organism-based. In short, it runs like this: as §1
The test system of series [18] is Lolium multiflorum. In words: Herbicidal activity against Lolium multiflorum var. Gulf (Italian ryegrass) seedlings assessed as root length rate at 5 uM after 48 hr relative to control. It counts as functional, organism-based. The gist of the method:
as §1

In series [19] the test system is Lolium multiflorum. Kind of series: Herbicidal activity against Lolium multiflorum var. Gulf (Italian ryegrass) seedlings assessed as shoot length rate at 10 uM after 48 hr relative to control. It counts as functional, organism-based. In short, it runs like this: as §1
Series [20] relates to Lactuca sativa. In words: Herbicidal activity against Lactuca sativa var.Roman (lettuce) assessed as inhibition of seed germination at > 36.6 uM after 48 hr. It counts as functional, organism-based.
Series [21] deals with Lactuca sativa. Kind of series: Herbicidal activity against Lactuca sativa var.Roman (lettuce) seedlings assessed as seed germination rate at 5 uM after 48 hr relative to control. It counts as functional, organism-based.
For series [22], the system named is Lactuca sativa. In words: Herbicidal activity against Lactuca sativa var.Roman (lettuce) assessed as inhibition of seed germination at > 48.8 uM after 48 hr. It counts as functional, organism-based.
Series [23] relates to Lactuca sativa. Kind of series: Herbicidal activity against Lactuca sativa var.Roman (lettuce) seedlings assessed as shoot length at 10 uM after 120 hr (reference value: 27 to 31 mm). It counts as functional, organism-based.
Series [24] relates to Lolium multiflorum. In words: Herbicidal activity against Lolium multiflorum var. Gulf (Italian ryegrass) seedlings assessed as shoot length rate at 0.5 uM after 48 hr relative to control. It counts as functional, organism-based. The gist of the method:
as §1

The test system of series [25] is Radical scavenging activity. Kind of series: Antioxidant activity assessed as DPPH free radical scavenging activity at 5 to 100 uM after 30 min by TLC autographic assay. It counts as functional.
The test system of series [26] is Lactuca sativa. In words: Herbicidal activity against Lactuca sativa var.Roman (lettuce) seedlings assessed as seed germination rate at 7.5 uM after 48 hr relative to control. It counts as functional, organism-based.
In series [27] the test system is Lactuca sativa. In words: Herbicidal activity against Lactuca sativa var.Roman (lettuce) seedlings assessed as shoot length at 75 uM after 120 hr (reference value: 27 to 31 mm). It counts as functional, organism-based.
The test system of series [28] is Lolium multiflorum. Kind of series: Herbicidal activity against Lolium multiflorum var. Gulf (Italian ryegrass) seedlings assessed as shoot length rate at 5 uM after 48 hr relative to control. It counts as functional, organism-based. In short, it runs like this: as §1
In series [29] the test system is Lactuca sativa. Kind of series: Herbicidal activity against Lactuca sativa var.Roman (lettuce) seedlings assessed as shoot length at 5 uM after 120 hr (reference value: 27 to 31 mm). It counts as functional, organism-based.
The test system of series [30] is Lactuca sativa. Kind of series: Herbicidal activity against Lactuca sativa var.Roman (lettuce) seedlings assessed as root length at 10 uM after 120 hr (reference value: 18 to 19 mm). It counts as functional, organism-based.
In series [31] the test system is Lactuca sativa. Kind of series: Herbicidal activity against Lactuca sativa var.Roman (lettuce) seedlings assessed as seed germination rate at 0.5 uM after 48 hr relative to control. It counts as functional, organism-based.
In series [32] the test system is Physalis ixocarpa. Kind of series: Herbicidal activity against Physalis ixocarpa assessed as inhibition of seed respiration during germination after 72 hr by polarographic analysis. It counts as functional, organism-based.
The test system of series [33] is Lolium multiflorum. In words: Herbicidal activity against Lolium multiflorum var. Gulf (Italian ryegrass) seedlings assessed as shoot length rate at 1 uM after 48 hr relative to control. It counts as functional, organism-based. The gist of the method:
as §1

Series [34] relates to Lactuca sativa. Kind of series: Herbicidal activity against Lactuca sativa var.Roman (lettuce) seedlings assessed as seed germination rate at 3 uM after 48 hr relative to control. It counts as functional, organism-based.
The subject of series [35] is Lactuca sativa. Kind of series: Herbicidal activity against Lactuca sativa var.Roman (lettuce) seedlings assessed as inhibition of seed germination at 5 uM after 48 hr. It counts as functional, organism-based.
Series [36] deals with Lactuca sativa. In words: Herbicidal activity against Lactuca sativa var.Roman (lettuce) seedlings assessed as shoot length at 50 uM after 120 hr (reference value: 27 to 31 mm). It counts as functional, organism-based.
Series [37] has as its system Lactuca sativa. In words: Herbicidal activity against Lactuca sativa var.Roman (lettuce) seedlings assessed as growth inhibition at 5 uM after 120 hr. It counts as functional, organism-based.
Series [38] concerns Lactuca sativa. Kind of series: Herbicidal activity against Lactuca sativa var.Roman (lettuce) seedlings assessed as shoot length at 25 uM after 120 hr (reference value: 27 to 31 mm). It counts as functional, organism-based.
The subject of series [39] is Phaseolus vulgaris. In words: Herbicidal activity against Phaseolus vulgaris assessed as inhibition of mitochondrial oxygen uptake. It counts as functional, organism-based. The note with it: read-out: I50.
Series [40] deals with Trifolium pratense. In words: Herbicidal activity against Trifolium pratense var. Kenland (red clover) assessed as inhibition of seed germination after 48 hr. It counts as functional, organism-based. The note with it: read-out: I50.
The subject of series [41] is Lolium multiflorum. In words: Herbicidal activity against Lolium multiflorum var. Gulf (Italian ryegrass) assessed as inhibition of seed germination after 48 hr. It counts as functional, organism-based. The note with it: read-out: I50.
The test system of series [42] is Lactuca sativa. Kind of series: Herbicidal activity against Lactuca sativa var.Roman (lettuce) assessed as inhibition of seed germination after 48 hr. It counts as functional, organism-based. Conditions: read-out: I50.
Series [43] deals with Artemia salina. In words: Toxicity in Artemia salina (brine shrimp) larvae assessed as mortality. Conditions: in vivo. It counts as organism-based. The gist of the method: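 Brine shrimp lethality test on *Artemia salina* larvae, run across several concentrations up to a top level of 1000 µM. Mortality was scored at each concentration, and LC50 values in µM were derived from the concentration–mortality data.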

As a reminder, the inhibition is the share of the control response that was lost under treatment. The term LC50 denotes the concentration that kills 50% of the test population.

On to `O=c1c(O)c(-c2ccc(O)c(O)c2)oc2cc(O)cc(O)c12`, for which, in series [1], the outcome was Active.

As for TRIS(2-FURYL)BISMUTH, the inhibition is 100% in series [2], “Dose-dependent effect” in series [11] and 100% in [22]. In addition, the Activity worked out at 0 mm in series [3]; 53% in [4]; 0 mm in [5]; 70% in series [6]; 95% in series [7]; 78% in series [8]. Moreover, the Activity in [9] was 32 mm; in [12] it was 86%; in [13] it was 35%; in [14], 44%; in series [15], 0 mm; in series [16], 30%. The Activity in series [17] came to 79%; in series [18] it was 66%; in series [19] it was 24%; in series [21], 70%; in series [23] it was 11 mm; in series [24], 82%. Further, the Activity in series [26] came to 35%; in series [27], 0 mm; in [28], 55%; in series [29] it was 24 mm; in [30] it was 7 mm; in series [31] it was 95%. In addition, the Activity in series [33] was found to be 75%; in [34] it was 80%. In addition, the inhibition entry in series [10] is “inactive”. Besides, the outcome in series [1] and in series [25] was Active. Further, the inhibition entry in series [20] and in [32] was “Active” throughout.

On to TRIS(2-THIENYL)BISMUTH, for which the Activity turned out to be 0 mm in series [3]; 46% in series [4]; 3 mm in series [5]; 88% in series [6]; 90% in series [7]; 70% in [8]. The Activity in series [9] amounted to 36 mm; in [12], 52%; in [13], 60%; in series [14] it was 50%; in series [36], 5 mm; in series [15], 2 mm. Further, the Activity in series [16] amounted to 30%; in [17] it was 71%; in [18], 76%; in [19] it was 37%; in [21] it was 80%; in [23], 9 mm. Besides, the Activity in series [24] came out at 84%; in series [26], 70%; in [27], 0 mm; in series [28], 75%; in [29], 33 mm; in series [30], 5 mm. Moreover, the Activity in series [31] was determined as 90%; in series [38], 7 mm; in series [33] it was 82%; in series [34], 85%. For the same molecule, the inhibition result in [35] and in series [32] was “Active” throughout. Further, in series [10], the inhibition result was “inactive”. For the same molecule, the inhibition entry in [11] is “Dose-dependent effect”; in series [37], 30%. Moreover, the result in series [1] was Active. In addition, in series [25], the outcome was inactive.

As to TRIS(1-METHYL-2-PYRROLYL)BISMUTH, the IC50 in series [39] is 17.1 µM; in series [11] (read-out: I50) it was 8.4 µM; in series [40] it was 7.5 µM; in [41] it was 33.8 µM; in series [42], 34 µM. Besides, in series [43], the LC50 was 638 µM.
